Assay results: PubChem BioAssay
Values without a mark were called inactive. Records with an inconclusive call do not appear. The source made the active and inactive calls.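 Rule for the calls, unless noted: active = cell viability at or below a set limit in both duplicate runs, the limit being the all-compound median minus 4 SD (cut at about 23% in these data, passing the limit was not always enough); inconclusive = no clear call, values can overlap the other calls; inactive = the rest.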

Key:
[1] = OD615 S. cerevisiae growth inhibition, permissive medium, pilot counter-assay, permissive growth control for S. cerevisiae lifespan shortening project (AID 705;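 active = growth inhibition above 25% in both replicates, a cutoff set 3 SD above the mean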); details: OD615, 24 h, at 10 µM, stronger effect = higher value
How it was run: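 Timing: 24 h exposure, 30 °C / Material: Saccharomyces cerevisiae strain carrying genetically modified DeaD replicative-lifespan system / Signal: OD at 615 nm / Compound: 10 µM single dose, 0.25% DMSO / Medium: SC raffinose/galactose permissive medium / Evaluation: reduction in yeast growth (OD615)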

[2] = Restrictive medium S. cerevisiae growth inhibition, OD615, pilot screen of yeast lifespan reduction project, restrictive growth control (AID 706;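 active = growth inhibition above a set limit, 3 SD over mean compound inhibition, in both replicates, cut at about 43% in these data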;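 note: modified DeaD lifespan yeast strain shifted to restrictive glucose medium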); details: OD615, 48 h, at 10 µM, stronger effect = higher value
How it was run: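 System: Engineered S. cerevisiae DeaD strain | Detection: OD615 | Buffer or medium: CSMM-D glucose medium | Doses: 10 µM compound, 0.25% DMSO | Timing: 4 h pre-growth plus 48 h compound exposure, 30 °C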

[3] = viability gain of MRP-1-high H69AR cells under doxorubicin, pilot screen, MRP-1 activator project, CellTiter-Glo, duplicate (AID 807;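 active = viability increase at or above a cutoff of the median across tested compounds plus 3 SD, cut at about 8.5% in these data, passing the limit was not always enough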;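 note: compound pretreatment 18-22 h then 72 h combined with doxorubicin; 0% = doxorubicin alone and 100% = vehicle without doxorubicin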); details: H69AR viability with doxorubicin, CellTiter-Glo luminescence; at 10 µM; stronger effect = higher value
[4] = growth suppression of beta-catenin knockout HCT116, pilot screen, human colon tumor cells (AID 823); details: CellTiter-Glo, 60 h, at 10 µM, stronger effect = lower value;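 note: 0% = wells killed by 20 µM Hyamine and 100% = untreated DMSO cell wells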
[5] = growth suppression of PTEN-deleted HCT116, pilot screen, cell-based, HCT116 clonal line, CellTiter-Glo (AID 824;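 active = viability at or below 27.92% in each of two runs, the all-compound median minus 4 SD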;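 note: 0% = 20 µM Hyamine control and 100% = vehicle cell control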); details: 60 h, at 10 µM, stronger effect = lower value
[6] = inhibitors of the yeast RAM network, pilot screen, dse1pr::URA3 reporter, 5-FOA selection (AID 869;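 active = inhibition over a set limit, the all-compound mean plus 3 SD, in both replicate runs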;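 note: 0% = DMSO wells with no growth and 100% = 10 µM 1-NA-PP1 with full growth; RAM network block rescues cells from 5-FOA so hits raise OD615 growth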); details: S. cerevisiae dse1pr::URA3 5-FOA growth, OD615, 2 d; at 10 µM; stronger effect = higher value; strain carries analog-sensitive mutant Cbk1 kinase
[7] = RAM signaling pathway blockade in yeast – S. cerevisiae, Pdr1DBD-CYC8 efflux-inhibited sensitized strain, primary screen (AID 1298;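 active = RAM network inhibition above 8.4% in each of two replicates, 3 SD over the compound average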;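 note: 0% = DMSO untreated cells without growth and 100% = 10 µM 1-NA-PP1 full growth; higher means more yeast growth rescued from 5-FOA killing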); details: S. cerevisiae cbk1-as DSE1-URA3 strain, 5-FOA growth OD615, 2 d; at 50 µM; stronger effect = higher value

Compound | growth inhibition [1] [%] | growth inhibition [2] [%] | viability increase [3] [%] | viability [4] | viability [5] | inhibition [6] [%] | RAM network inhibition [7] [%]
O=C1c2ccccc2NC(c2ccc3c(c2)OCCO3)N1c1ccc2c(c1)OCCO2 (configuration not stated) | -5.15 | 6.69 | -2.17 | 90.5% | 79.5% | 0.615 | 0.98
CCOc1ccc(OCC)c(S(=O)(=O)NCCCN2CCOCC2)c1 | -13.8 | -12.2 | -0.25 | 99.8% | 99% | 0.535 | 0.2
Cc1cc2ncn(C(=O)c3c(-c4c(Cl)cccc4Cl)noc3C)c2cc1C | 0.3 | 5.04 | -3.42 | 95.5% | 94.5% | 1.99 | 8.25
O=C1CC(c2ccco2)CC2=C1C1c3ccccc3C(=O)N1c1ccccc1N2 (configuration not stated) | -9.63 | -5.43 | 3.98 | 7.74% (active) | 7.59% (active) | 1.36 | 4.2
CCC(=O)c1ccc(CCCCCC(=O)O)s1 | 4.35 | -7.41 | -0.1 | 98.2% | 98.7% | 1.34 | 3.2
Cc1cc(C)c(S(=O)(=O)NCCCN2CCOCC2)cc1Br | -7.38 | -14.8 | -2.34 | 91.8% | 90.9% | 0.75 | 0.92
COc1ccc(C2C(C(N)=O)=C(C)Nc3nc(-c4ccccc4Cl)nn32)c(OC)c1 (configuration not stated) | -17.8 | -11.2 | -0.07 | 93.9% | 94.7% | 1.21 | -1.06
Fc1ccc(Cc2nnc(-c3cccs3)o2)cc1 | -20.1 | -0.63 | 0.11 | 104% | 97.8% | 1.93 | 12.2
CCCCOC(=O)CCc1n[nH]c(=O)[nH]c1=O | -11.1 | -17.6 | -1.14 | 99.8% | 99% | 2.12 | 2.93
CCn1cc(C(=O)OCC(=O)Nc2c(C)n(C)n(-c3ccccc3)c2=O)c(=O)c2ccc(C)nc21 | -11.8 | -0.91 | -0.65 | 97.6% | 95% | 0.195 | 0.21
O=C1Nc2ccc(S(=O)(=O)N3CCCC3C(=O)O)c3cccc1c23 (configuration not stated) | 1.8 | -5.75 | -2.22 | 92.8% | 96.8% | 0.57 | 0.21
CC1(C)Oc2ccc3ccc(=O)oc3c2/C(=C/Nc2ccccn2)C1=O | -22.4 | -16 | -1.39 | 95% | 93.3% | 4.12 | 6.38
O=C(NCCN1C(=O)C2C3C=CC(C3)C2C1=O)NCc1ccccc1 (configuration not stated) | -14.8 | 3.81 | -0.69 | 102% | 99.8% | 1.61 | 1.83
Cc1ccc(C)c2[nH]c(=O)c(CCNC(=O)C(C)C)cc12 | -14.5 | -18.6 | -0.31 | 102% | 104% | 1.83 | 2.82
O=C(Nc1ccc(N2CCOCC2)cc1)NC1CCCCC1 | -0.89 | 1.07 | -1.27 | 103% | 101% | -0.22 | 9.28
Cc1ccc(C(C)C)c(OCC(=O)N2CCOCC2)c1 | -10.1 | -20.3 | -0.67 | 99.3% | 91.4% | 1.69 | 1.97
COc1ccc(C2C(C(=O)N3CCOCC3)CCC(=O)N2c2cc(OC)c(OC)c(OC)c2)cc1 (configuration not stated) | -10.2 | -12.3 | -0.09 | 99.7% | 102% | 0.705 | 1.3
CCOC(=O)C1=C(C)NC2=C(C(=O)CCC2)C1c1cc(OC)ccc1OC (configuration not stated) | -10.6 | -12.8 | -1.47 | 94.1% | 96.3% | 1.73 | 7.52

Compound | growth inhibition [1] [%] | growth inhibition [2] [%] | viability increase [3] [%] | viability [4] | viability [5] | inhibition [6] [%] | RAM network inhibition [7] [%]
CC1(C)C(C#N)=C(N)OC2=C1C(=O)CCC2 | -8.74 | -5.87 | -0.89 | 96.3% | 97.4% | 2.41 | 1.3
c1ccc(CNc2ncnc3c2ncn3C2CCCCO2)cc1 (configuration not stated) | -5.22 | -8.96 | -1.76 | 101% | 98% | 1.25 | 5.84
CC1CN(C2CC(C)(C)NC(C)(C)C2)CCC1=O (configuration not stated) | -5.84 | -0.43 | 1.05 | 96.7% | 100% | -0.505 | 5.32
Cc1ccc2oc(=O)c3cnn(CC(=O)N(CCC(C)C)Cc4ccco4)c3c2c1 | -4.76 | -1.21 | -3.21 | 88.5% | 87.3% | 0.29 | 5.23
Cn1cc(CC(=O)NCCCN2CCCC2=O)c2ccccc21 | -3.36 | -11.5 | -1.83 | 99.3% | 87.3% | 0.77 | -0.89
CCN(CCCNC(=O)Cn1cc2c(n1)CCCC2)c1cccc(C)c1 | -4.97 | 3.35 | -3.77 | 86% | 81.5% | 0.48 | 4.45
CC(Oc1ccc(Cl)cc1Cl)C(=O)Nc1ccncc1 (configuration not stated) | -13.3 | -9.66 | -6.03 | 54.9% | 54.2% | 1.19 | 2.04
CCc1cccc(OCC(=O)Nc2ccc(S(=O)(=O)Nc3onc(C)c3C)cc2)c1 | -13.4 | 8.17 | -1.89 | 98.7% | 97% | -0.085 | 1.89
CCOC(=O)c1c(C)[nH]c(C(=O)OC)c1CCC(=O)OC | -9.89 | -23.6 | -2.86 | 90.8% | 91.9% | 2.56 | 2.65
Cc1nc2ccccc2c2oc(C(=O)NCCN3CCN(C)CC3)cc12 | -12.1 | -15.1 | -1.69 | 89.4% | 98.8% | 1.64 | 3.28
Cc1cc(Cl)ccc1N=Cc1c(O)n(C)c(=O)n(C)c1=O | 1.62 | 1.2 | 2.36 | 106% | 105% | 0.11 | -1.25
COc1ccc(OC)c(NC(=O)CSc2nnc(Cn3c(=O)sc4ccccc43)n2C)c1 | -10.2 | -1.53 | -2.91 | 94.3% | 86.5% | 2.36 | 3.22
O=C(CCS(=O)(=O)c1cccc2nonc12)N1CCCc2ccccc21 | -10.4 | -22.1 | -4.61 | 92.8% | 92.9% | 2.08 | 8.49
CSC1=NCCN1C(=O)COc1ccc2ccccc2c1 | -2.13 | -6.38 | 0.69 | 98.9% | 101% | 2.77 | -0.94
Cc1cc(C(=O)N2CCN(S(C)(=O)=O)CC2)cs1 | -7.07 | -12.8 | -1.25 | 94.5% | 88.9% | 1.6 | -0.04
COc1ccc(NC(=O)NCCCN2CCc3ccccc3C2)cc1 | 3.62 | 0.72 | -2.53 | 97.3% | 98.2% | 1.15 | -1.19
CCc1cc2c(=O)n(N)c(CCC(=O)O)nc2s1 | -14.9 | -3.94 | -1.37 | 100% | 96.1% | 0.425 | 8.13
CCOC(=O)C(C(=O)OCC)c1cc(Br)c2noc3c2c1C(=O)c1ccccc1-3 | -15.6 | -3.25 | -8.25 | 1.06% (active) | 1.23% (active) | 1.65 | 1.87
